Measurements as given in ChEMBL document CHEMBL3612019, “Revisiting 1,3,4-Oxadiazol-2-ones: Utilization in the Development of ABHD6 Inhibitors” (Bioorg Med Chem, 2015).
Activity calls are given as the source filed them. The calls are words filed in the database; no cut-off is given here.

Tests used:
[1] = target: T1, Lysophosphatidylserine lipase ABHD12 (Homo sapiens) (UniProt Q8N2K0); experiment: Inhibition of human ABHD12 expressed in HEK293 cells assessed as remaining enzyme activity at 1 uM pre-incubated for 10 mins before 2-AG substrate addition by HPLC method; type: cell-based
T1 sequence (whole entry): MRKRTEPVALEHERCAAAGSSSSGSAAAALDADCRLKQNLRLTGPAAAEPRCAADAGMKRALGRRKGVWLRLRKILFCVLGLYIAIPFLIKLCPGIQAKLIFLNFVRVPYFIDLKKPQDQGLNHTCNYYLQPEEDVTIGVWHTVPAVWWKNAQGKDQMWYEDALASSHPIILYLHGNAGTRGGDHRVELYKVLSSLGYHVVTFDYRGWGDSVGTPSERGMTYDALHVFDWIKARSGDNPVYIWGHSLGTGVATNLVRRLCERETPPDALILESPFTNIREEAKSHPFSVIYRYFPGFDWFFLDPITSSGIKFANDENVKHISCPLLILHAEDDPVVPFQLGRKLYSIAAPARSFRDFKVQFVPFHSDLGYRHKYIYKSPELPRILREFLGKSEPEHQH

[2] = target: T2, Monoacylglycerol lipase ABHD6 (Homo sapiens) (UniProt Q9BV23); experiment: Inhibition of human ABHD6 expressed in HEK293 cells assessed as remaining enzyme activity by measuring reduction in glycerol production from 1-AG hydrolysis at 1 uM pre-incubated for 30 mins before 1-AG substrate addition and measured 90 mins post substrate addition by fluorescence method; type: cell-based
T2 sequence (whole entry): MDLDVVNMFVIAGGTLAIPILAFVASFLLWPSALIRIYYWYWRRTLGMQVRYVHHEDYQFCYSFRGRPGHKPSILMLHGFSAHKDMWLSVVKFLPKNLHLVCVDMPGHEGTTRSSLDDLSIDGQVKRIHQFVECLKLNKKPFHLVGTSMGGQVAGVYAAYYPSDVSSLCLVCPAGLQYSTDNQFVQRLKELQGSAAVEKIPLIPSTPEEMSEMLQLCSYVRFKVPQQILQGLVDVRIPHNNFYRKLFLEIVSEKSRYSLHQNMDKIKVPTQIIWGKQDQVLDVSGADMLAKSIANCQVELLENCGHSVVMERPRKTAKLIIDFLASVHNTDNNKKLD
Summary of the method: (§1)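 hABHD6-HEK293 lysates pretreated 30 min with DMSO or inhibitor, then given 1-AG (12.5 µM final). Glycerol release was followed kinetically by fluorescence (emission 590 nm). Blanks without lysate were subtracted. IC50 was taken at the 90 min time point by nonlinear fitting of dose–response curves.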

[3] = target: T3, Fatty-acid amide hydrolase 1 (Homo sapiens) (UniProt O00519); experiment: Inhibition of human FAAH expressed in COS7 cell membranes at 10 uM pre-incubated for 10 mins before [3H]-AEA substrate addition by liquid scintillation counting; details: COS-7
T3 sequence (whole entry): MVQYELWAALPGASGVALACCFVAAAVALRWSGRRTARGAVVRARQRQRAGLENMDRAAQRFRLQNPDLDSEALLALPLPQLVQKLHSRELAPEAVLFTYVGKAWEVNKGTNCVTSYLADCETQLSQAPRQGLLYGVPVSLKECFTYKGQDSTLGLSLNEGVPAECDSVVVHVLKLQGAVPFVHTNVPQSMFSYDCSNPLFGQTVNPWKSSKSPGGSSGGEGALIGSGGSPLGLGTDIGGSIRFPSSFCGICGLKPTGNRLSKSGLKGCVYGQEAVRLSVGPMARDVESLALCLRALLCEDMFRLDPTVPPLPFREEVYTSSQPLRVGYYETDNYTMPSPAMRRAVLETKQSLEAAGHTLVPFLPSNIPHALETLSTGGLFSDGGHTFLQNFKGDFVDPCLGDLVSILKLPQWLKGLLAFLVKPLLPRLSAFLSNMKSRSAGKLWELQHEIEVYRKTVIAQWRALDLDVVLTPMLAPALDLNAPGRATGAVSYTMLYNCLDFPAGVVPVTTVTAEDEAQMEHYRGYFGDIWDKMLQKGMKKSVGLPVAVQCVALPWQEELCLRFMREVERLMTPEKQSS

[4] = target: T4, Monoglyceride lipase (Homo sapiens) (UniProt Q99685); experiment: Inhibition of human MAGL expressed in HEK293 cells at 10 uM pre-incubated for 10 mins before 2-AG substrate addition by HPLC method; type: cell-based
T4 sequence (whole entry): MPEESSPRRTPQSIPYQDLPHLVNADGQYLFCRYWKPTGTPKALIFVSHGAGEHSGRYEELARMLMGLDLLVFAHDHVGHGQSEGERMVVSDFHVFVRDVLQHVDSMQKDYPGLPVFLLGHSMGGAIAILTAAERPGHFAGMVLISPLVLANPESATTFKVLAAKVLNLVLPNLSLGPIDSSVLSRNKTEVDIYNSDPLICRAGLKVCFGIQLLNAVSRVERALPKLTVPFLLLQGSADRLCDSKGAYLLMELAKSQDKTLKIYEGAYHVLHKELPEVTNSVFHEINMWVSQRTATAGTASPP
Summary of the method: (§2)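 Lysates of hMAGL-overexpressing HEK293 cells in 50 mM Tris–HCl pH 7.4 with 1 mM EDTA. After a 10 min preincubation with inhibitor or DMSO, 2-AG was added (final 50 µM) and incubated 10 min at 37 °C. The reaction was stopped and samples centrifuged. Arachidonic acid formation and 2-AG depletion were measured by HPLC. Replicates as for the FAAH assay.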

[5] = target: T5, Fatty-acid amide hydrolase 1 (Homo sapiens, UniProt O00519); experiment: Inhibition of human FAAH expressed in COS7 cell membranes pre-incubated for 10 mins before [3H]-AEA substrate addition by liquid scintillation counting; parameters: species or system COS-7
T5 sequence (O00519 whole entry): T3 sequence (whole entry)

[6] = target: T6, Monoacylglycerol lipase ABHD6 (Homo sapiens, UniProt Q9BV23); experiment: Inhibition of human ABHD6 expressed in HEK293 cells assessed as reduction in glycerol production from 1-AG hydrolysis pre-incubated for 30 mins before 1-AG substrate addition and measured 90 mins post substrate addition by fluorescence method; type: cell-based; summary of the method: as §1
T6 sequence (Q9BV23 whole entry): T2 sequence (whole entry)

Monoglyceride lipase = target: T7, Monoglyceride lipase (Homo sapiens, UniProt Q99685); experiment: Inhibition of human MAGL expressed in HEK293 cells pre-incubated for 10 mins before 2-AG substrate addition by HPLC method; type: cell-based; summary of the method: as §2
T7 sequence (Q99685 whole entry): T4 sequence (whole entry)

[7] = target: Cannabinoid receptor 1 (Rattus norvegicus) (UniProt P20272); details: Cerebellum, Membrane, 1 uM
[8] = target: T6, Monoacylglycerol lipase ABHD6; experiment: Inhibition of human ABHD6 expressed in HEK293 cells at 1 uM pre-incubated for 10 mins before 2-AG substrate addition followed by rapid 40 fold compound dilution measured after 30 mins by HPLC method; type: cell-based
[9] = target: T6, Monoacylglycerol lipase ABHD6; experiment: Inhibition of human ABHD6 expressed in HEK293 cells at 1 uM pre-incubated for 10 mins before 2-AG substrate addition followed by rapid 40 fold compound dilution measured after 90 mins by HPLC method; type: cell-based
[10] = target: T6, Monoacylglycerol lipase ABHD6; experiment: Inhibition of human ABHD6 expressed in HEK293 cells at 1 uM pre-incubated for 10 mins before 2-AG substrate addition followed by rapid 40 fold compound dilution measured after 10 mins by HPLC method; type: cell-based
[11] = target: T6, Monoacylglycerol lipase ABHD6; experiment: Inhibition of human ABHD6 expressed in HEK293 cells at 1 uM pre-incubated for 10 mins before 2-AG substrate addition followed by rapid 40 fold compound dilution measured after 60 mins by HPLC method; type: cell-based

Cannabinoid receptor 1 (Rattus norvegicus), sequence (P20272 whole entry): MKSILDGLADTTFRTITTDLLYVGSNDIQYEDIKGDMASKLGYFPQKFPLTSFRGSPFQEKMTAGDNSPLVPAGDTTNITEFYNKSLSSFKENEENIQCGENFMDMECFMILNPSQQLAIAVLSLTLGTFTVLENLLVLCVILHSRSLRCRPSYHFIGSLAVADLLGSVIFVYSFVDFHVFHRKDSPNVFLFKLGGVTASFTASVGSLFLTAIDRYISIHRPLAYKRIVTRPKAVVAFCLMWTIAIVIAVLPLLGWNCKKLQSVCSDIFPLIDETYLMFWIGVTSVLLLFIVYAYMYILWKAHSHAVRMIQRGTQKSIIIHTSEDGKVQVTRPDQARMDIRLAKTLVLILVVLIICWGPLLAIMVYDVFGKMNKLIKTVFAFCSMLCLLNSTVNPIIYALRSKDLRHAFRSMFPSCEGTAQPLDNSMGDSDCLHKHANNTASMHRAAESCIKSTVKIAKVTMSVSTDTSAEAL

## COc1nn(Cc2ccccc2N)c(=O)o1
[1]
  inhibition: inactive
[2]
  inhibition: inactive
[3]
  inhibition: 8%
[4]
  inhibition: 4%

## COc1nn(Cc2ccccc2Oc2ccccc2)c(=O)o1
[2]
  Activity: 60%
[4]
  inhibition: inactive

## COc1nn(Cc2ccc3ccccc3c2)c(=O)o1
[1]
  inhibition: inactive
[2]
  inhibition: inactive
[4]
  inhibition: inactive
[5]; read-out: IC50
  IC50: 3980 nM
[5]; read-out: pIC50 (converted)
  IC50: 3980 nM

## COc1nn(Cc2ccccc2NC(=O)c2ccccc2)c(=O)o1
[1]
  inhibition: inactive
[2]
  inhibition: inactive
[3]
  inhibition: inactive
[4]
  inhibition: inactive

## CCOc1nn(Cc2cccc(N)c2)c(=O)o1
[1]
  inhibition: inactive
[2]
  inhibition: inactive
[3]
  inhibition: 10%
[4]
  inhibition: 15%

## COc1nn(Cc2cccc(NC(=O)c3ccccc3)c2)c(=O)o1
[1]
  inhibition: inactive
[2]
  Activity: 79%
[3]
  inhibition: inactive
[4]
  inhibition: 48%

## COc1nn(Cc2ccc(N)cc2)c(=O)o1
[1]
  inhibition: inactive
[2]
  inhibition: inactive
[3]
  inhibition: 34%
[4]
  inhibition: 23%

## COc1nn([C@@H](C)c2ccc(CC(C)C)cc2)c(=O)o1
[2]
  inhibition: inactive

## COC(=O)c1cccc(Cn2nc(OC)oc2=O)c1
[1]
  inhibition: inactive
[3]
  inhibition: 20%
[6]
  IC50: 450 nM
[4]
  inhibition: 7%

## COc1nn(Cc2ccc(Oc3ccccc3)cc2)c(=O)o1
[2]
  Activity: 77%
Monoglyceride lipase; hek293
  pIC50: 6.4

## COc1nn(Cc2cccc(-c3ccccc3)c2)c(=O)o1
[2]
  inhibition: inactive

## COc1nn(Cc2ccc(CC(C)C)cc2)c(=O)o1
[2]
  inhibition: inactive

## COc1nn(Cc2ccccc2[N+](=O)[O-])c(=O)o1
[1]
  inhibition: inactive
[2]
  Activity: 57%
[3]
  inhibition: 36%
[4]
  inhibition: 43%

## COc1cccc(Cn2nc(OC)oc2=O)c1
[1]
  inhibition: inactive
[2]
  Activity: 70%
[3]
  inhibition: inactive
[4]
  inhibition: 6%

## COc1nn(Cc2ccc(NC(C)=O)cc2)c(=O)o1
[1]
  inhibition: inactive
[2]
  inhibition: inactive
[3]
  inhibition: 37%
[4]
  inhibition: 16%

## COc1nn(Cc2cccc(C#N)c2)c(=O)o1
[1]
  inhibition: inactive
[2]
  Activity: 63%
[3]
  inhibition: inactive
[4]
  inhibition: 23%

## COc1nn(Cc2ccccc2)c(=O)o1
[2]
  Activity: 61%
[3]
  inhibition: inactive
[4]
  inhibition: inactive

## Cc1c(C(=O)NN2CCCCC2)nn(-c2ccc(Cl)cc2Cl)c1-c1ccc(I)cc1
[7]
  inhibition: 38%

## COc1nn(Cc2cccc(NC(C)=O)c2)c(=O)o1
[1]
  inhibition: inactive
[2]
  inhibition: inactive
[3]
  inhibition: inactive
[4]
  inhibition: 12%

## COc1nn(Cc2cccc([N+](=O)[O-])c2)c(=O)o1
[1]
  inhibition: inactive
[2]
  Activity: 65%
[3]
  inhibition: 7%
[4]
  inhibition: 32%

## COc1nn(Cc2cccc3ccccc23)c(=O)o1
[1]
  inhibition: inactive
[2]
  Activity: 64%
[3]
  inhibition: 35%
[4]
  inhibition: 11%

## COc1nn(Cc2ccc([N+](=O)[O-])cc2)c(=O)o1
[1]
  inhibition: inactive
[2]
  inhibition: inactive
[3]
  inhibition: 18%
[4]
  inhibition: 36%

## COc1nn(Cc2ccc(-c3ccccc3)cc2)c(=O)o1
[2]
  inhibition: inactive

## COc1nn(Cc2cccc(Oc3ccccc3)c2)c(=O)o1
[2]
  Activity: 70%

## O=c1oc(Oc2ccccc2)nn1Cc1cccc([N+](=O)[O-])c1
[1]
  inhibition: inactive
[3]
  inhibition: 38%
[6]
  IC50: 130 nM
Monoglyceride lipase; read-out: IC50
  IC50: 3310 nM
Monoglyceride lipase; read-out: pIC50 (converted)
  IC50: 3240 nM

## O=C(N1CCC(=C2c3ccc(Cl)cc3CCc3cccnc32)CC1)n1cncn1
[6]; hek293
  IC50: 1780 nM
Monoglyceride lipase; hek293, read-out: IC50
  IC50: 46 nM
[5]; cos-7, read-out: IC50
  IC50: 7240 nM

## COc1nn(Cc2cccc(OCc3ccccc3)c2)c(=O)o1
[1]
  inhibition: inactive
[2]
  Activity: 53%
Monoglyceride lipase; read-out: IC50
  IC50: 3230 nM
[5]; read-out: IC50
  IC50: 1510 nM
[5]; read-out: pIC50 (converted)
  IC50: 1510 nM

## COc1nn(Cc2cccc(Cl)c2)c(=O)o1
[1]
  inhibition: inactive
[2]
  Activity: 52%
[3]
  inhibition: 37%
[4]
  inhibition: 43%

## COc1nn(Cc2cccc(C(F)(F)F)c2)c(=O)o1
[1]
  inhibition: inactive
[3]
  inhibition: 12%
[6]
  IC50: 870 nM
[4]
  inhibition: 48%

## COc1nn(Cc2ccccc2NC(C)=O)c(=O)o1
[1]
  inhibition: inactive
[2]
  inhibition: inactive
[3]
  inhibition: 11%
[4]
  inhibition: 3%

## CN(C(=O)Oc1nsnc1N1CCOCC1)C1CCCCCCC1
[8]
  IC50: 87.1 nM
[9]
  IC50: 93.3 nM
[3]
  inhibition: 18%
[6]; hek293
  pIC50: 7.36
[4]
  inhibition: inactive
[10]
  IC50: 91.2 nM
[11]
  IC50: 87.1 nM

## COC(=O)c1ccc(Cn2nc(OC)oc2=O)cc1
[1]
  inhibition: inactive
[2]
  inhibition: inactive
[4]
  inhibition: 15%
[5]; read-out: IC50
  IC50: 6760 nM
[5]; read-out: pIC50 (converted)
  IC50: 6760 nM

## COc1nn(Cc2ccc(OCc3ccccc3)cc2)c(=O)o1
[1]
  inhibition: inactive
[2]
  inhibition: inactive
Monoglyceride lipase; read-out: IC50
  IC50: 520 nM
[5]; read-out: IC50
  IC50: 410 nM
[5]; read-out: pIC50 (converted)
  IC50: 407 nM

## COc1nn(Cc2ccc(NC(=O)c3ccccc3)cc2)c(=O)o1
[1]
  inhibition: inactive
[2]
  Activity: 88%
Monoglyceride lipase; read-out: IC50
  IC50: 560 nM
[5]; read-out: IC50
  IC50: 620 nM
[5]; read-out: pIC50 (converted)
  IC50: 617 nM

## COc1nn(Cc2ccc(C#N)cc2)c(=O)o1
[1]
  inhibition: inactive
[2]
  inhibition: inactive
[3]
  inhibition: inactive
[4]
  inhibition: 25%

## COc1nn(Cc2ccccc2-c2ccccc2)c(=O)o1
[1]
  inhibition: inactive
[2]
  inhibition: inactive
[3]
  inhibition: 23%
[4]
  inhibition: 8%
